# Measured values from ChEMBL document CHEMBL1255410, “Activity of the investigational fluoroquinolone finafloxacin against ciprofloxacin-sensitive and -resistant Acinetobacter baumannii isolates” (2010).
# Tests used:
# Type in all cases: functional
# Acinetobacter baumannii [1] = assay: Antimicrobial activity against Acinetobacter baumannii isolate 58 harboring GyrA Ser83-Leu and ParC Ser80-Leu mutation at pH 7.2
# Outline: (§1)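 Agar dilution MIC on Mueller-Hinton agar under standard conditions (pH 7.2). Antibiotic-containing plates were made the same day from freshly prepared medium. Agar pH was checked after solidifying. Both fluoroquinolones were tested simultaneously against A. baumannii isolates with characterized gyrA/parC genes. MICs are in μg/ml.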
# Acinetobacter baumannii [2] = assay: Antimicrobial activity against Acinetobacter baumannii isolate 10 at pH 5.8
# Outline: (§2)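 MIC by agar dilution on Mueller-Hinton agar acidified to pH 5.8 with HCl before antibiotic-containing plates were poured. Agar pH was rechecked once the agar had solidified. Isolates had characterized gyrA/parC genes. Plates for both drugs were made the same day from fresh media, and MICs were read in parallel with the standard-pH set.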
# Acinetobacter baumannii [3] = assay: Antimicrobial activity against Acinetobacter baumannii isolate 21 harboring GyrA Ser83-Leu mutation at pH 5.8; outline: as §2
# Acinetobacter baumannii [4] = assay: Antimicrobial activity against adeB overexpressing Acinetobacter baumannii isolate 68 harboring GyrA Ser83-Leu and ParC Ser80-Leu mutation at pH 5.8
# Outline: (§3)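 Agar dilution MIC on Mueller-Hinton agar acidified to pH 5.8 with HCl before the antibiotic-containing plates were poured. Agar pH was checked after solidifying. Plates were made the same day from fresh medium. Both fluoroquinolones were tested simultaneously against A. baumannii isolates with characterized gyrA/parC genes. MICs are in μg/ml.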
# Acinetobacter baumannii [5] = assay: Antimicrobial activity against Acinetobacter baumannii isolate 1 at pH 7.2
# Outline: (§4)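 MIC by agar dilution on Mueller-Hinton agar under standard conditions (pH 7.2), against isolates with characterized gyrA/parC genes. Agar pH was checked after solidifying. Plates for both drugs were prepared the same day from freshly made media, and MICs were determined simultaneously with the pH 5.8 set.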
# Acinetobacter baumannii [6] = assay: Antimicrobial activity against Acinetobacter baumannii isolate 64 harboring GyrA Ser83-Leu and ParC Ser80-Leu mutation at pH 7.2; outline: as §1
# Acinetobacter baumannii [7] = assay: Antimicrobial activity against Acinetobacter baumannii isolate 5 at pH 7.2
# Outline: (§5)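 Agar dilution MIC on Mueller-Hinton agar. For the acidic condition, HCl was added to bring the agar to pH 5.8 before pouring the antibiotic plates, and the pH was checked after the agar set. The standard condition was pH 7.2. Both drugs' plates were made the same day from fresh medium, and MICs were read at the same time.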
# Acinetobacter baumannii [8] = assay: Antimicrobial activity against Acinetobacter baumannii isolate 25 harboring GyrA Ser83-Leu mutation at pH 5.8; outline: as §2
# Acinetobacter baumannii [9] = assay: Antimicrobial activity against Acinetobacter baumannii isolate 32 harboring GyrA Ser83-Leu mutation at pH 7.2; outline: as §5
# Acinetobacter baumannii [10] = assay: Antimicrobial activity against adeB overexpressing Acinetobacter baumannii isolate 67 harboring GyrA Ser83-Leu and ParC Ser80-Leu mutation at pH 7.2; outline: as §1
# Acinetobacter baumannii [11] = assay: Antimicrobial activity against Acinetobacter baumannii isolate 50 harboring GyrA Ser83-Leu and ParC Ser80-Leu mutation at pH 7.2; outline: as §5
# Acinetobacter baumannii [12] = assay: Antimicrobial activity against Acinetobacter baumannii isolate 30 harboring GyrA Ser83-Leu mutation at pH 5.8; outline: as §2
# Acinetobacter baumannii [13] = assay: Antimicrobial activity against Acinetobacter baumannii isolate 6 at pH 7.2; outline: as §1
# Acinetobacter baumannii [14] = assay: Antimicrobial activity against Acinetobacter baumannii isolate 32 harboring GyrA Ser83-Leu mutation at pH 5.8; outline: as §5
# Acinetobacter baumannii [15] = assay: Antimicrobial activity against Acinetobacter baumannii isolate 43 harboring GyrA Ser83-Leu mutation at pH 7.2; outline: as §5
# Acinetobacter baumannii [16] = assay: Antimicrobial activity against Acinetobacter baumannii isolate 49 harboring GyrA Ser83-Leu and ParC Ser80-Leu mutation at pH 7.2; outline: as §5
# Acinetobacter baumannii [17] = assay: Antimicrobial activity against Acinetobacter baumannii isolate 11 at pH 5.8; outline: as §2
# Acinetobacter baumannii [18] = assay: Antimicrobial activity against Acinetobacter baumannii isolate 17 at pH 7.2; outline: as §4
# Acinetobacter baumannii [19] = assay: Antimicrobial activity against Acinetobacter baumannii isolate 25 harboring GyrA Ser83-Leu mutation at pH 7.2; outline: as §4
# Acinetobacter baumannii [20] = assay: Antimicrobial activity against Acinetobacter baumannii isolate 16 at pH 7.2; outline: as §4
# Acinetobacter baumannii [21] = assay: Antimicrobial activity against Acinetobacter baumannii isolate 39 harboring GyrA Ser83-Leu mutation at pH 5.8; outline: as §5
# Acinetobacter baumannii [22] = assay: Antimicrobial activity against Acinetobacter baumannii isolate 29 harboring GyrA Ser83-Leu mutation at pH 5.8; outline: as §2
# Acinetobacter baumannii [23] = assay: Antimicrobial activity against Acinetobacter baumannii isolate 64 harboring GyrA Ser83-Leu and ParC Ser80-Leu mutation at pH 5.8; outline: as §3
# Acinetobacter baumannii [24] = assay: Antimicrobial activity against Acinetobacter baumannii isolate 53 harboring GyrA Ser83-Leu and ParC Ser80-Leu mutation at pH 5.8; outline: as §5
# Acinetobacter baumannii [25] = assay: Antimicrobial activity against Acinetobacter baumannii isolate 22 harboring GyrA Ser83-Leu mutation at pH 5.8; outline: as §2
# Acinetobacter baumannii [26] = assay: Antimicrobial activity against Acinetobacter baumannii isolate 60 harboring GyrA Ser83-Leu and ParC Ser80-Leu mutation at pH 7.2; outline: as §1
# Acinetobacter baumannii [27] = assay: Antimicrobial activity against Acinetobacter baumannii isolate 40 harboring GyrA Ser83-Leu mutation at pH 7.2; outline: as §5
# Acinetobacter baumannii [28] = assay: Antimicrobial activity against Acinetobacter baumannii isolate 4 at pH 7.2; outline: as §5
# Acinetobacter baumannii [29] = assay: Antimicrobial activity against Acinetobacter baumannii isolate 4 at pH 5.8
# Outline: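 Agar dilution MIC on Mueller-Hinton agar acidified with HCl before pouring antibiotic plates; agar pH checked after setting. Isolate has characterized gyrA/parC genes. Plates made the same day from fresh medium, and both drugs tested at the same time. Read-out: MIC (μg/ml).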
# Acinetobacter baumannii [30] = assay: Antimicrobial activity against Acinetobacter baumannii isolate 43 harboring GyrA Ser83-Leu mutation at pH 5.8; outline: as §5
# Acinetobacter baumannii [31] = assay: Antimicrobial activity against Acinetobacter baumannii isolate 10 at pH 7.2; outline: as §4
# Acinetobacter baumannii [32] = assay: Antimicrobial activity against Acinetobacter baumannii isolate 33 harboring GyrA Ser83-Leu mutation at pH 5.8; outline: as §5
# Acinetobacter baumannii [33] = assay: Antimicrobial activity against Acinetobacter baumannii isolate 52 harboring GyrA Ser83-Leu and ParC Ser80-Leu mutation at pH 5.8; outline: as §5
# Acinetobacter baumannii [34] = assay: Antimicrobial activity against Acinetobacter baumannii isolate 22 harboring GyrA Ser83-Leu mutation at pH 7.2; outline: as §4
# Acinetobacter baumannii [35] = assay: Antimicrobial activity against Acinetobacter baumannii isolate 54 harboring GyrA Ser83-Leu and ParC Ser80-Leu mutation at pH 7.2; outline: as §5
# Acinetobacter baumannii [36] = assay: Antimicrobial activity against Acinetobacter baumannii isolate 30 harboring GyrA Ser83-Leu mutation at pH 7.2; outline: as §4
# Acinetobacter baumannii [37] = assay: Antimicrobial activity against Acinetobacter baumannii isolate 45 harboring GyrA Ser83-Leu and ParC Ser80-Leu mutation at pH 5.8; outline: as §5
# Acinetobacter baumannii [38] = assay: Antimicrobial activity against Acinetobacter baumannii isolate 16 at pH 5.8; outline: as §2
# Acinetobacter baumannii [39] = assay: Antimicrobial activity against Acinetobacter baumannii isolate 24 harboring GyrA Ser83-Leu mutation at pH 5.8; outline: as §2
# Acinetobacter baumannii [40] = assay: Antimicrobial activity against Acinetobacter baumannii isolate 44 harboring GyrA Ser83-Leu and ParC Glu84-Lys mutation at pH 5.8; outline: as §5
SMILES,MIC (Acinetobacter baumannii [1]) [µg/mL],MIC (Acinetobacter baumannii [2]) [µg/mL],MIC (Acinetobacter baumannii [3]) [µg/mL],MIC (Acinetobacter baumannii [4]) [µg/mL],MIC (Acinetobacter baumannii [5]) [µg/mL],MIC (Acinetobacter baumannii [6]) [µg/mL],MIC (Acinetobacter baumannii [7]) [µg/mL],MIC (Acinetobacter baumannii [8]) [µg/mL],MIC (Acinetobacter baumannii [9]) [µg/mL],MIC (Acinetobacter baumannii [10]) [µg/mL],MIC (Acinetobacter baumannii [11]) [µg/mL],MIC (Acinetobacter baumannii [12]) [µg/mL],MIC (Acinetobacter baumannii [13]) [µg/mL],MIC (Acinetobacter baumannii [14]) [µg/mL],MIC (Acinetobacter baumannii [15]) [µg/mL],MIC (Acinetobacter baumannii [16]) [µg/mL],MIC (Acinetobacter baumannii [17]) [µg/mL],MIC (Acinetobacter baumannii [18]) [µg/mL],MIC (Acinetobacter baumannii [19]) [µg/mL],MIC (Acinetobacter baumannii [20]) [µg/mL],other results
O=C(O)c1cn(C2CC2)c2cc(N3CCNCC3)c(F)cc2c1=O [CIPROFLOXACIN],128,2,32,> 128,0.06,> 128,0.12,32,16,> 128,128,32,0.12,32,32,128,4,1,4,1,MIC (Acinetobacter baumannii [21]): > 128 µg/mL; MIC (Acinetobacter baumannii [22]): 32 µg/mL; MIC (Acinetobacter baumannii [23]): > 128 µg/mL; MIC (Acinetobacter baumannii [24]): > 128 µg/mL; MIC (Acinetobacter baumannii [25]): 32 µg/mL; MIC (Acinetobacter baumannii [26]): 128 µg/mL; MIC (Acinetobacter baumannii [27]): 16 µg/mL; MIC (Acinetobacter baumannii [28]): 0.12 µg/mL; MIC (Acinetobacter baumannii [29]): 1 µg/mL; MIC (Acinetobacter baumannii [30]): > 128 µg/mL; MIC (Acinetobacter baumannii [31]): 0.25 µg/mL; MIC (Acinetobacter baumannii [32]): 128 µg/mL; MIC (Acinetobacter baumannii [33]): > 128 µg/mL; MIC (Acinetobacter baumannii [34]): 4 µg/mL; MIC (Acinetobacter baumannii [35]): 128 µg/mL; MIC (Acinetobacter baumannii [36]): 8 µg/mL; MIC (Acinetobacter baumannii [37]): > 128 µg/mL; MIC (Acinetobacter baumannii [38]): 4 µg/mL; MIC (Acinetobacter baumannii [39]): 32 µg/mL; MIC (Acinetobacter baumannii [40]): > 128 µg/mL
N#Cc1c(N2C[C@@H]3NCCO[C@H]3C2)c(F)cc2c(=O)c(C(=O)O)cn(C3CC3)c12 [FINAFLOXACIN],64,0.12,0.25,4,0.12,64,0.25,2,16,64,16,0.5,0.25,1,16,16,0.06,1,16,1,MIC (Acinetobacter baumannii [21]): 2 µg/mL; MIC (Acinetobacter baumannii [22]): 4 µg/mL; MIC (Acinetobacter baumannii [23]): 4 µg/mL; MIC (Acinetobacter baumannii [24]): 2 µg/mL; MIC (Acinetobacter baumannii [25]): 1 µg/mL; MIC (Acinetobacter baumannii [26]): 64 µg/mL; MIC (Acinetobacter baumannii [27]): 16 µg/mL; MIC (Acinetobacter baumannii [28]): 0.25 µg/mL; MIC (Acinetobacter baumannii [29]): 0.03 µg/mL; MIC (Acinetobacter baumannii [30]): 2 µg/mL; MIC (Acinetobacter baumannii [31]): 0.25 µg/mL; MIC (Acinetobacter baumannii [32]): 1 µg/mL; MIC (Acinetobacter baumannii [33]): 2 µg/mL; MIC (Acinetobacter baumannii [34]): 8 µg/mL; MIC (Acinetobacter baumannii [35]): 32 µg/mL; MIC (Acinetobacter baumannii [36]): 8 µg/mL; MIC (Acinetobacter baumannii [37]): 2 µg/mL; MIC (Acinetobacter baumannii [38]): 0.12 µg/mL; MIC (Acinetobacter baumannii [39]): 2 µg/mL; MIC (Acinetobacter baumannii [40]): 4 µg/mL
